Calls of active or inactive are those of the source. The calls are words filed in the database; no cut-off is given here.
Key:
[1] = Fraction unbound in mouse plasma; assay type: ADME, cell-free
[2] = Oral bioavailability in CD1 Swiss mouse at 10 mg/kg; assay type: ADME, organism-based; details: in vivo
Rattus norvegicus [3] = test: Antialzheimer activity in Sprague-Dawley rat assessed as amyloid beta 37 level in brain at 10 mg/kg, po at 4 hrs by ELISA relative to control; assay type: functional
How it was run: (§1)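 Male Sprague-Dawley rats (180-220 g), fasted overnight, were given 10 mg/kg by gastric intubation as a 5 mg/mL suspension in 0.5% methocellulose. At 2, 4, 7 and 25 h, 50 μL CSF was taken from the cisterna magna under isoflurane, then brain was collected. Aβ37/38/40/42 were measured by MesoScale Discovery sandwich immunoassays. Results are mean % change versus T = 0 h, n = 5.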

Mus musculus [4] = test: Inhibition of gamma-secretase in CD1 mouse assessed as total amyloid beta level in brain at 10 mg/kg, po at 4 hrs by ELISA relative to control; assay type: functional; design: scale not given: the % may be the effect or the level left
How it was run: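 Fasted male CD1 SPF mice were dosed orally at 10 or 30 mg/kg in 20% Captisol. Right hemisphere was homogenized in 0.4% DEA/50 mM NaCl and the high-speed supernatant neutralized. Aβtotal ELISA used N-terminal JRF/rAβ/2 capture, biotinylated 4G8 and streptavidin-peroxidase, then a fluorogenic substrate (ex 320/em 420 nm). Standards spanned 10000–0.3 pg/mL. Values are % change vs T = 0 h, n = 4.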

Rattus norvegicus [5] = test: Antialzheimer activity in Sprague-Dawley rat assessed as amyloid beta 38 level in brain at 10 mg/kg, po at 25 hrs by ELISA relative to control; assay type: functional; how it was run: as §1
[6] = Drug uptake in Sprague-Dawley rat brain at 10 mg/kg, po at 4 hrs by LC-MS/MS analysis; assay type: ADME, organism-based; design: dose 10 mg/kg, route oral; details: read-out: Drug uptake
How it was run: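 Overnight-fasted male Sprague–Dawley rats (180–220 g) were dosed 10 mg/kg by gastric intubation of a 5 mg/mL suspension in 0.5% methocellulose. Rats were anesthetized with isoflurane, CSF was taken from the cisterna magna, then they were decapitated. Brain compound levels were measured as in the mouse assay. n = 5.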

[7] = Thermodynamic solubility in buffer at pH 7.4; assay type: physicochemical; details: read-out: Therm_solubility
How it was run: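 Thermodynamic solubility was measured in pH 4.0 and pH 7.4 buffers, 0.01 N HCl, and fasted-state and fed-state simulated intestinal fluids (FaSSIF, FeSSIF). Results are in […].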

[8] = Drug metabolism in mouse liver microsomes at 1 uM after 15 mins by ion-trap mass spectrophotometry; assay type: ADME, Microsome; details: read-out: Drug metabolism
[9] = Inhibition of sodium channel site 2 at 10 uM
Cytochrome P450 1A2 = target: T1, Cytochrome P450 1A2 (Homo sapiens, UniProt P05177); test: Inhibition of CYP1A2 in human liver microsomes using phenacetin as substrate; assay type: ADME, Microsome
T1 sequence (P05177 whole entry): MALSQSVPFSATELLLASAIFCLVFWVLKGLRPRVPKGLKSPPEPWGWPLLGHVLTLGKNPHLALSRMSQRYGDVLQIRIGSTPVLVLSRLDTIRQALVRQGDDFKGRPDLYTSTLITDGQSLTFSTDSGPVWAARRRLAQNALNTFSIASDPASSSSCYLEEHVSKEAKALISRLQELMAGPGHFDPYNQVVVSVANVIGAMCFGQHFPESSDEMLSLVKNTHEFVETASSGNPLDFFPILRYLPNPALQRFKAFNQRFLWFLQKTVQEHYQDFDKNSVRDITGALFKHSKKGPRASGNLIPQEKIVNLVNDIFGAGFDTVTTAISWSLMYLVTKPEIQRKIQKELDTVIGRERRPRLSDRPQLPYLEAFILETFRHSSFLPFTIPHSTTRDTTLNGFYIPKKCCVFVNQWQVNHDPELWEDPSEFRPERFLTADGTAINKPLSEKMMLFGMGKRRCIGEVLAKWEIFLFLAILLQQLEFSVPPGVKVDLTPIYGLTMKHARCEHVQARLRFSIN

[10] = Inhibition of notch processing up to 10 uM
Rattus norvegicus [11] = test: Antialzheimer activity in Sprague-Dawley rat assessed as amyloid beta 38 level in CSF at 10 mg/kg, po at 2 hrs by ELISA relative to control; assay type: functional; how it was run: as §1
[12] = Drug uptake in CD1 mouse brain at 10 mg/kg, po at 4 hrs by LC-MS/MS analysis; assay type: ADME, organism-based; design: dose 10 mg/kg, route oral; details: read-out: Drug uptake
How it was run: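 Overnight-fasted male CD1 mice received one oral dose (10 or 30 mg/kg) in 20% Captisol. After sacrifice, the left brain hemisphere was stored at −18 °C. Compound level was quantified by a qualified LC-MS/MS method, alongside EDTA plasma spun at 1900g, 4 °C. n = 4 per time point.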

Cytochrome P450 3A4 = Cytochrome P450 3A4 (Homo sapiens, UniProt P08684); test: Inhibition of CYP3A4 in human liver microsomes using testosterone as substrate; assay type: ADME, Microsome
Mus musculus [13] = test: Antialzheimer activity in CD1 mouse assessed as amyloid beta 42 level in brain at 30 mg/kg, po at 8 hrs by ELISA relative to control; assay type: functional
How it was run: (§2)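 Male CD1 SPF mice, fasted overnight, got a single oral dose of 10 or 30 mg/kg. At each time point the right brain hemisphere was homogenized in 0.4% DEA/50 mM NaCl with protease inhibitors and spun at 221300g for 50 min. The supernatant was neutralized with Tris-HCl pH 6.8. Aβ38 or Aβ42 was read by sandwich ELISA with a fluorogenic peroxidase substrate (ex 320/em 420 nm). Results are mean % change versus T = 0 h, n = 4.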

Rattus norvegicus [14] = test: Antialzheimer activity in Sprague-Dawley rat assessed as amyloid beta 37 level in CSF at 10 mg/kg, po at 25 hrs by ELISA relative to control; assay type: functional; how it was run: as §1
Rattus norvegicus [15] = test: Antialzheimer activity in Sprague-Dawley rat assessed as amyloid beta 40 level in brain at 10 mg/kg, po at 7 hrs by ELISA relative to control; assay type: functional; how it was run: as §1
[16] = target: Voltage-gated inwardly rectifying potassium channel KCNH2 (Homo sapiens, UniProt Q12809); test: Displacement of [3H]dofetilide to human ERG expressed in HEK293 cells; assay type: cell-based
[17] = Plasma concentration in CD1 mouse at 30 mg/kg, po at 24 hrs by LC-MS/MS analysis; assay type: ADME, organism-based; design: dose 30 mg/kg, route oral
How it was run: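 Mice received a single 10 or 30 mg/kg oral dose. Plasma was sampled at several time points up to 48 h, with EDTA plasma obtained by centrifugation at 1900g, 10 min, 4 °C. Compound was quantified by LC-MS/MS, n = 4.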

Mus musculus [18] = test: Antialzheimer activity in CD1 mouse assessed as amyloid beta 38 level in brain at 30 mg/kg, po at 4 hrs by ELISA relative to control; assay type: functional; how it was run: as §2
Rattus norvegicus [19] = test: Antialzheimer activity in Sprague-Dawley rat assessed as amyloid beta 37 level in brain at 10 mg/kg, po at 7 hrs by ELISA relative to control; assay type: functional; how it was run: as §1
Mus musculus [20] = test: Antialzheimer activity in CD1 mouse assessed as amyloid beta 38 level in brain at 10 mg/kg, po at 4 hrs by ELISA relative to control; assay type: functional; how it was run: as §2

Chain of Cytochrome P450 3A4 (P08684 whole entry): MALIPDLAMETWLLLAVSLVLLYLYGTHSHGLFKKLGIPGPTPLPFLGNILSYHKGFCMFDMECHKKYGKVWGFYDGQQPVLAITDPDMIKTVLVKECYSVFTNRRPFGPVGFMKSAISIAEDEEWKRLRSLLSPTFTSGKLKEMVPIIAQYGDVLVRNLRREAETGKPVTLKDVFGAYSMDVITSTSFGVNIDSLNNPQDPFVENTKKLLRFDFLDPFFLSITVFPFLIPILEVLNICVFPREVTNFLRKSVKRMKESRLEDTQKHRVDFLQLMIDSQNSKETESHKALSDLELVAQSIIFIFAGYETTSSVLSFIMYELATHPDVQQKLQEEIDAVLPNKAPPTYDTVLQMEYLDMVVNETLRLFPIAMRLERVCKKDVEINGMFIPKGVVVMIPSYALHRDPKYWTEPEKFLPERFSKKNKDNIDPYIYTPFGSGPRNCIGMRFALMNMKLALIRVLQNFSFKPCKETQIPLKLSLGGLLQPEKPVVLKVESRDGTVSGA
Chain of Voltage-gated inwardly rectifying potassium channel KCNH2 (Q12809 whole entry): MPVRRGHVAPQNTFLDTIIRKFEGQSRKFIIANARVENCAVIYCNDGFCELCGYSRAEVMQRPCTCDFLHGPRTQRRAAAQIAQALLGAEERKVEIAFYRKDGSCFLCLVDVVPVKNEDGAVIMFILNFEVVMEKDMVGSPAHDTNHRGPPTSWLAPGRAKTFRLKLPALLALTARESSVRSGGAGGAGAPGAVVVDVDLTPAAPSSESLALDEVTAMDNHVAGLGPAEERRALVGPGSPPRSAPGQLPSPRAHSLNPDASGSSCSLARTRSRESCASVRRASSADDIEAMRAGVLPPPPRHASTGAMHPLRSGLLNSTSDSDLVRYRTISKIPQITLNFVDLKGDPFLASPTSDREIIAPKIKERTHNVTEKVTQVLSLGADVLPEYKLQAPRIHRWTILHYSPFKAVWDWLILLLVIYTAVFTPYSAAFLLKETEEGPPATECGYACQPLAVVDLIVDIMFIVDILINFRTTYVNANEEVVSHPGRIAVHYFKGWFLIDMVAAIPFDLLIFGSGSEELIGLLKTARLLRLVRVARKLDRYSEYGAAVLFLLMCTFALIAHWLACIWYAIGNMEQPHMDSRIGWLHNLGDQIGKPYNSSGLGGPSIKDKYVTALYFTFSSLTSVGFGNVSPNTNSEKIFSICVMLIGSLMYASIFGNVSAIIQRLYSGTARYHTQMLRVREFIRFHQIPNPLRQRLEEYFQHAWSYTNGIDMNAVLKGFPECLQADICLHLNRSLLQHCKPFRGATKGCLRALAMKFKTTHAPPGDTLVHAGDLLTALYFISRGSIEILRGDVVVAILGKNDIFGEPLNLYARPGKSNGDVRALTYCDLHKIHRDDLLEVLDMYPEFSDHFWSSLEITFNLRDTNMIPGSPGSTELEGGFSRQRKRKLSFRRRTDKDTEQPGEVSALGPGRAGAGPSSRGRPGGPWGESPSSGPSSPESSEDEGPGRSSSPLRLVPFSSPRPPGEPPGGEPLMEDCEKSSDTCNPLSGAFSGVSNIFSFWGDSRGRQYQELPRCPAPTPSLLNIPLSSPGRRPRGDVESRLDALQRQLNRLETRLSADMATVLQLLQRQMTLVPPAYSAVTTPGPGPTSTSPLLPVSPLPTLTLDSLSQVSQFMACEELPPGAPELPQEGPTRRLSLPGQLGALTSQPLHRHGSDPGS

**Q.** With `COc1nc(Nc2cccc3c2nc(-c2ccc(F)cc2)n3C)ccc1-n1cnc(C)c1` as the compound, how does the fraction unbound [1] read?
**A.** The fraction unbound was 0.0004.

**Q.** And the bioavailability [2]?
**A.** Its bioavailability is 100%.

**Q.** And the Activity (Rattus norvegicus [3])?
**A.** Its Activity is 506%.

**Q.** And the Activity (Mus musculus [4])?
**A.** Its Activity is 94%.

**Q.** And the Activity (Rattus norvegicus [5])?
**A.** Its Activity is 105%.

**Q.** What about the concentration at 4 h [6] of the same compound?
**A.** Its concentration at 4 h is 2200 nM.

**Q.** And the solubility thermodynamic [7]?
**A.** Its solubility thermodynamic is < 1 µg/mL.

**Q.** And the metabolised at 0.25 h, 1 µM [8]?
**A.** Its metabolised at 0.25 h, 1 µM is 0%.

**Q.** And the inhibition [9]?
**A.** The inhibition was 60%.

**Q.** And the IC50 (Cytochrome P450 1A2)?
**A.** The IC50 was > 30 µM.

**Q.** And the inhibition [10]?
**A.** The inhibition was “inactive”.

**Q.** What about the Activity (Rattus norvegicus [11]) of the same compound?
**A.** Its Activity is 162%.

**Q.** And the concentration at 4 h [12]?
**A.** The concentration at 4 h was 2800 nM.

**Q.** And the IC50 (Cytochrome P450 3A4)?
**A.** The IC50 was 2.9 µM.

**Q.** And the Activity (Mus musculus [13])?
**A.** Its Activity is 29%.

**Q.** What about the Activity (Rattus norvegicus [14]) of the same compound?
**A.** The Activity was 124%.

**Q.** What about the Activity (Rattus norvegicus [15]) of the same compound?
**A.** Its Activity is 66%.

**Q.** What about the IC50 [16] of the same compound?
**A.** Its IC50 is 8.5 µM.

**Q.** What about the concentration at 24 h [17] of the same compound?
**A.** The concentration at 24 h was 310 nM.

**Q.** What about the Activity (Mus musculus [18]) of the same compound?
**A.** The Activity was 165%.

**Q.** And the Activity (Rattus norvegicus [19])?
**A.** Its Activity is 620%.

**Q.** What about the Activity (Mus musculus [20]) of the same compound?
**A.** The Activity was 141%.

Source: ChEMBL document CHEMBL2176900, “Design and synthesis of a novel series of bicyclic heterocycles as potent γ-secretase modulators” (J Med Chem, 2012)
